# Fewer inactive variants are shown than the library holds.
# B1: tRNA (parent)
# chain: GUUCCGUUGGCGUAAUGGUAACGCGUCUCCCUCCUAAGGAGAAGACUGCGGGUUCGAGUCCCGUACGGAACG
# Variants of: B1
# Experiment: yeast fitness relative to wild type (ratio to wild type); higher = fitter; tRNA-Arg(CCU), competitive growth, 37 C, YPD
# Method in brief: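 Changes in genotype frequencies gave Darwinian fitness relative to wild type. Frequencies were read by 100-nucleotide paired-end sequencing of gene amplicons before and after pooled Saccharomyces cerevisiae strains, carrying tRNA-Arg(CCU) gene variants at the native locus, were competed in YPD at 37°C for 24 hours in six replicates. A genotype was kept only with ≥ 100 starting reads, and estimates < 0.5 were set to 0.5.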
row,Variant,yeast fitness
1,G23A C61A A70U,≤ 0.5
2,G23A C27G C34A A45C U64G,≤ 0.5
3,G23A G51A C66U,≤ 0.5
4,G23C A37C A45G C49G,0.671
5,G23U A69C,0.695
6,C24A C61A G67A,≤ 0.5
7,C24A C30U A45G U54C A57U C62U,0.548
8,G23C C27G C31G,0.608
9,G23A A36U A40C G52A C61G,0.639
10,G23A C24U A37C G41C U54C U64C,≤ 0.5
11,G23C A42U A43G A65U,≤ 0.5
12,C24A C49U,0.614
13,G23A C27U A37U C60U C61A,≤ 0.5
14,C22U U32C A45U C46U A57U,≤ 0.5
15,G23C C49G G51C G52A,≤ 0.5
16,G23C G56A A70U,≤ 0.5
17,C22U U35A G67U,≤ 0.5
18,G23A C29U C30A A42U U53A,≤ 0.5
19,G23A A43U C49U C62U,≤ 0.5
20,C24A A45G C61U,≤ 0.5
21,G23A C55A,≤ 0.5
22,G23A U53C C66A,≤ 0.5
23,C24A A42G C61U C62G,0.541
24,G23A A36U G39C A70C,≤ 0.5

row,Variant,yeast fitness
1,C24A G67U,0.669
2,C24A G67C,0.74
3,C24A G67A,0.709
4,G23C G38A C61U,0.578
5,G23A A57G,0.715
6,G23C G25A,0.818
7,G23C C33G C46A C66A,0.596
8,G23A G58C A70C,0.582
9,G23C U54C,0.502
10,G23A C31U C33G A65G,≤ 0.5
11,C24A A36G A43G,≤ 0.5
12,G23C C49G G63A,≤ 0.5
13,G23C C33A G50C G58C A70G,0.548
14,C24A A40U A43U C61G G68U,0.597
15,G23A A37U C49G C55G,0.556
16,C24A C31U A45U A69U,≤ 0.5
17,C24A C29A A40U A43G C49G,≤ 0.5
18,C24A A42G,0.548
19,C24A C66G,0.548
20,G23C U26C A37G A40G A42G U64C,≤ 0.5
21,G23A C27U,0.706
22,G23C G38C A40U G58C,≤ 0.5
23,C24A U26A C31A C55A U64C,≤ 0.5
24,G23A A36C,0.586

row,Variant,yeast fitness
1,G23A A36U,0.536
2,G23A C30U A37C A57C,≤ 0.5
3,G23C C46U G67A,0.564
4,C24A C30U A45G,≤ 0.5
5,G23A A36G C61U A65U,≤ 0.5
6,C24A A43G G63U U64A,≤ 0.5
7,G23C C60G C61U G68A,≤ 0.5
8,C24A C27G C29G G52C C62U,0.567
9,G23C G41C G68A,≤ 0.5
10,G23A C29G G52C,≤ 0.5
11,G23C C31A C62A,0.527
12,G23A C62U A69U,0.642
13,C24A C33A A37U G50C C61U,≤ 0.5
14,C24A C27G C29A A70G,≤ 0.5
15,G23U U54G,≤ 0.5
16,C24A C27G U53C C55U,≤ 0.5
17,C22U U32G C34U A40G,0.62
18,C24A U26A C31A,0.544
19,G23C C27A A57U,≤ 0.5
20,C22U U64C C66U,0.7
21,G23A U47A,0.796
22,C22U U32C G51A C61G,≤ 0.5
23,G23C U32A C66U,≤ 0.5
24,G23C C61U A70U,0.6

row,Variant,yeast fitness
1,G23C C29U A36C C49G A70U,0.53
2,G23A U47A U64A,≤ 0.5
3,G23C C34G C55G,≤ 0.5
4,G23C C30G,0.511
5,G23A C49U,0.735
6,C22U U53C C61G G67A A69C,≤ 0.5
7,C24A C33A C49U U54G,0.58
8,G23A C29G U64A,≤ 0.5
9,C24A C30U C55U,≤ 0.5
10,G23A C46A,0.882
11,G23C A36U U53C,0.553
12,G23A C62G,0.782
13,G23A C62U,0.781
14,G23A A40G C46G,≤ 0.5
15,G23A C27U A37U,0.58
16,G23A C33G A69C,≤ 0.5
17,G23A C29G U32C A45U C60G C61U A69G,≤ 0.5
18,C24A A45G C61G C62U,0.543
19,G23C C62G,0.692
20,G23C G25C C55G,≤ 0.5
21,G23C A36U G52C,≤ 0.5
22,G23A C49A G58A,≤ 0.5
23,G23C C31G G50A,≤ 0.5
24,G23A C30U,0.68

row,Variant,yeast fitness
1,C24A C60G,0.51
2,G23A A42G A45U G63C U64C A65G,≤ 0.5
3,G23A A40U A70G,0.537
4,C24A C31G C62A,0.594
5,G23A G63A,0.7
6,G23C C29G G63C C66G,≤ 0.5
7,G23C G68A A69U,≤ 0.5
8,C24A C31U,0.754
9,C24A C31A,0.603
10,C24A C31G,0.625
11,C24A A42G U47C U59C,≤ 0.5
12,G23C U26C C46G C55U,≤ 0.5
13,G23U A36C C46U G50C G67C,≤ 0.5
14,C22U U32A C46G G52C,≤ 0.5
15,C24A C29U G67U,0.591
16,C24A C29U C61G,≤ 0.5
17,G23C U53A,0.55
18,C24A C55A C62U A65C,0.529
19,G23C C66G,≤ 0.5
20,G23C C66A,≤ 0.5
21,C22U U53G,≤ 0.5
22,C22U U53A,0.673
23,G23C C24U A57C G63A C66G,≤ 0.5
24,C24A C33A C46U C60G,≤ 0.5

row,Variant,yeast fitness
1,G23A C29U C33G A42G,≤ 0.5
2,C24A C33A C49U U54G A70C,≤ 0.5
3,C24A C62U A70C,≤ 0.5
4,C24A C62U A70U,0.543
5,G23A C31G A45C G52C,≤ 0.5
6,G23C G41C C66U,≤ 0.5
7,G23C A37G A42U G48C C49U,≤ 0.5
8,C24A G25C,0.702
9,G23C G41A,0.716
10,G23A C24U,0.94
11,G23C C24A G38A C62A A69G,≤ 0.5
12,G23A U26A U28A C29G,≤ 0.5
13,G23C C60A A70U,0.536
14,G23C C24U A37C U53C,≤ 0.5
15,G23C C24A C30G A40U U47A G51C,0.506
16,C24A G41A G44A U53A C66U,≤ 0.5
17,G23C C33A G50C G58C,≤ 0.5
18,C24A C33A C49U A69U,≤ 0.5
19,C24A A37U,0.579
20,C24A A37G,0.513
21,G23A C31G,0.811
22,G23A C31U,0.731
23,G23A A57C C62G,0.625
24,G23A A36G A57C C60A,≤ 0.5

row,Variant,yeast fitness
1,G23C C24A U32C A65U G68A,≤ 0.5
2,G23U C60U A65G,≤ 0.5
3,G23A G41C C49G,0.854
4,G23C C29G A43U G50A A70U,≤ 0.5
5,G23C G50C G52A,0.698
6,G23A C33G A70U,≤ 0.5
7,C24A A42G C49U U59G C62A A69G,≤ 0.5
8,C24A C29G U32G G38A U47A,≤ 0.5
9,G23A G52C,0.564
10,C22U U53C G68C,≤ 0.5
11,G23C U26C,0.624
12,C24A A43C,0.55
13,C24A A43G,0.597
14,G23C C60G C61U,≤ 0.5
15,G23A G58C,0.885
16,G23A G58A,0.715
17,C24A A36G A37G,≤ 0.5
18,C24A C55A A65G,≤ 0.5
19,C24A A43U A45C,≤ 0.5
20,C24A C61U G67A,≤ 0.5
21,C22U U54C C66G,≤ 0.5
22,G23C C46U C62U,0.592
23,C24A A36U C55A,≤ 0.5
